Consider two molecules from article PMC4935665 (Journal of bone and mineral research : the official journal …, 2016).

A short description of one data set: in vivo. The following applies: rat, iv, 24.3 nmol/kg.
The subject of another data set is rats. As to conditions: daily injection 20 nmol/kg sc; cited from earlier work.
For data set [1], the system named is TPTX rats. Put plainly: Single IV injection in TPTX rats, serum Ca and Pi. The following applies: for time for sPi to return to vehicle-control levels: single IV 24.3 nmol/kg; for sCa response versus sham-control level: single IV 24.3 nmol/kg (highest dose); for duration of modest, transient sCa increase and sPi decrease: single IV, dose 80-fold higher than that used for LA-PTH. Format: in vivo, rat.

The test system of a further data set is cynomolgus monkeys. Nature of the data set: Single SC injection in cynomolgus monkeys, serum Ca. Format: in vivo, cynomolgus monkey. The following applies: SC 10 nmol/kg. The method, boiled down: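 Normal cynomolgus monkeys receive SC injections in two experiments, with serum Ca followed after injection. In experiment 1, animals get vehicle or test peptide at 0.25, 0.5 or 1.0 nmol/kg, three animals per dose.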

The subject of another data set is HP patients. The following applies: cited from earlier work.
For data set [2] the following is noted: human, in vivo; cited from earlier work.
Data set [3] relates to TPTX rats. Format: in vivo, rat. The following applies: once daily SC 9 nmol/kg.
The conditions of data set [4]: rat, in vivo, iv.
[5] abbreviates: HP patients, single SC injection.

In the data set “in vivo”, `CC[C@H](C)[C@H](NC(=O)[C@H](CCC(=O)O)NC(=O)[C@H](CO)NC(=O)[C@@H](NC(=O)[C@@H](N)CO)C(C)C)C(=O)N[C@@H](CCC(N)=O)C(=O)N[C@@H](CC(C)C)C(=O)N[C@@H](CCSC)C(=O)N[C@@H](Cc1c[nH]cn1)C(=O)N[C@@H](CC(N)=O)C(=O)N[C@@H](CC(C)C)C(=O)NCC(=O)N[C@@H](CCCCN)C(=O)N[C@@H](Cc1c[nH]cn1)C(=O)N[C@@H](CC(C)C)C(=O)N[C@@H](CC(N)=O)C(=O)N[C@@H](CO)C(=O)N[C@@H](CCSC)C(=O)N[C@@H](CCC(=O)O)C(=O)N[C@@H](CCCNC(=N)N)C(=O)N[C@H](C(=O)N[C@@H](CCC(=O)O)C(=O)N[C@@H](Cc1c[nH]c2ccccc12)C(=O)N[C@@H](CC(C)C)C(=O)N[C@@H](CCCNC(=N)N)C(=O)N[C@@H](CCCCN)C(=O)N[C@@H](CCCCN)C(=O)N[C@@H](CC(C)C)C(=O)N[C@@H](CCC(N)=O)C(=O)N[C@@H](CC(=O)O)C(=O)N[C@H](C(=O)N[C@@H](Cc1c[nH]cn1)C(=O)N[C@@H](CC(N)=O)C(=O)N[C@@H](Cc1ccccc1)C(=O)O)C(C)C)C(C)C` [PTH(1–34)] registered a half-life of 7.8 min. The “serum calcium or phosphorus” value in the data set with rats is recorded as “little or no change”. In the data set on TPTX rats [1], the “time for sPi to return to vehicle-control levels” value was not above 10 h; the “sCa response versus sham-control level” value is recorded as “failed to attain the sCa levels seen in the sham-control animals”; the “duration of modest, transient sCa increase and sPi decrease” value was less than 6 h. In the data set with cynomolgus monkeys (n = 3), the “efficacy for elevating sCa compared with PTH(1–84)” value was “even less effective”.
“PTH(1–84): human parathyroid hormone, produced recombinantly”: in the data set on HP patients (setting [5]), the “time for mean serum Ca to return to pre-dose, hypocalcemic levels” value was not above 24 h and the “time of peak sCa levels post-administration” value was approximately 7 h. Moreover, in the data set with HP patients (human, in vivo, sc), the serum half-life times result was “two to three hours” and the “subjects with hypercalcemia at peak times” value is on record as 71%. The “true serum half-life in the blood” value in data set [2] was “five minutes or less”. Besides, in the data set on TPTX rats [3], the “lumbar and femur BMD” value was “significantly increased”; the “sCa versus vehicle-injected TPTX rats” value was “no persistent increase”; the “sPi versus vehicle-injected TPTX rats” value is recorded as “only marginal reductions”; the “trabecular number at the distal femur” value is “significantly increased”. Further, in the data set on TPTX rats [1], the “time for sPi to return to vehicle-control levels” value was not above 10 h; the “sCa response versus sham-control level” value is “failed to attain the sCa levels seen in the sham-control animals”; the “duration of modest, transient sCa increase and sPi decrease” value is less than 6 h. In addition, the “serum half-life t1/2” value in data set [4] came to 5.4 min. Also, in the data set on cynomolgus monkeys, the “time for sCa to return to vehicle-control levels” value was not above 24 h. Further, in the data set on cynomolgus monkeys (n = 2), the “peak sCa level” value is recorded as ~ 11.4 mg/dL.
